Results on one compound are retold here after ChEMBL document CHEMBL4196173, “Stabilized β-Hairpin Peptide Inhibits Insulin Degrading Enzyme” (J Med Chem, 2018).

pIC50, pKd: −log10 of the molar value. Active and inactive are the calls of the source. No cut-off for these calls is given here. A value given as a limit tells only on which side of the number the result lay.

A short description of data set [1]: Selectivity ratio of IC50 for NEP (unknown origin) to IC50 for mouse His-tagged IDE (42 to 1019 residues).
The subject of data set [2] is Mus musculus. Nature of the data set: AUC (0 to 43 hrs) in lean C57BL/6J mouse at 100 mg/kg, ip by LC-MS analysis. It is filed as ADME, organism-based. The note with it: in vivo. Also on record: time < 43 hr, dose 100 mg/kg, route intraperitoneal. The gist of the method:
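Male lean C57BL/6J mice, 13–15 weeks old, given one i.p. dose of 100 mg kg−1 (n = 5). Tail or eye-socket blood was taken from 20 min to 43 h and spun to plasma. 30 μL plasma was mixed with 100 μL 10% TCA in H2O/CH3CN (1:1) and chilled at 277 K for 15 min. After centrifugation the peptide left in the supernatant was quantified by LC–MS. Two independent experiments.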

The subject of data set [3] is Mus musculus. As to the kind of experiment: Effect on basal beta-endrophins levels in lean C57BL/6J mouse at 80 mg/kg, ip after 30 to 120 mins post injection by ELISA. The note with it: in vivo. The data set is classed as ADME, organism-based. The gist of the method: (§1)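 Male lean C57BL/6J mice received 80 mg kg−1 i.p. (n = 5) or PBS. At 30 or 120 min, heparinized blood was taken from tail or eye socket and spun to plasma. Insulin (5 μL plasma), C-peptide, glucagon, beta-endorphin and TNF alpha (10 μL each) were measured by ultrasensitive ELISA. Mean ± SEM, two-tailed t test.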
A general note: ELISA stands for enzyme-linked immunosorbent assay.

Data set [4] concerns Mus musculus. Nature of the data set: Effect on basal c-peptide levels in lean C57BL/6J mouse at 80 mg/kg, ip after 30 to 120 mins post injection by ELISA. The data set is classed as ADME, organism-based. The note with it: in vivo. The gist of the method: as §1
Data set [5] can be described thus: Drug uptake in human HeLa cells at 5 uM using FITC-labeled compound after 2 hrs at 310 K by LC-MS analysis. It is filed as ADME, cell-based. The gist of the method:
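HeLa cells were exposed to FITC-labelled peptide for 2 h, washed with PBS and 0.4% trypan blue, then trypsinized, washed and lysed. The lysates were examined by LC–MS.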

Data set [6] deals with Insulin-degrading enzyme (Homo sapiens) (UniProt P14735). As to the kind of experiment: Inhibition of IDE (unknown origin) assessed as potentiation of insulin-induced AKT phosphorylation in rat skeletal muscle cells at 100 uM preincubated for 10 mins followed insulin addition measured by Western blot analysis. It is filed as cell-based. The gist of the method:
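Rat skeletal muscle cells were treated with 100 nM IDE plus peptide, for 10 min or at time points up to 24 h with 100 μM. Insulin (10 nM) was then added for 10 min. RIPA lysates were run on 10% SDS-PAGE and blotted for pAKT and AKT with GAPDH as loading control. Densitometry on three regions, two-tailed t test.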

Data set [7] can be described thus: Hemolytic activity against mouse RBC at 300 uM after 1 hr at 310 K. The note with it: mouse red blood cells (erythrocytes), read-out: Activity. It is filed as ADME, cell-based, Erythrocyte. The gist of the method:
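Fresh mouse red cells were washed six times and suspended at 1 × 10^8 cells/mL in PBS. Peptides at 2.3–300 μM were added for 1 h at 310 K. After centrifugation, hemoglobin in the supernatant was read at 576 nm. PBS served as 0% and 0.1% Triton X-100 as 100% lysis. Three independent experiments in duplicate.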

A short description of data set [8]: Metabolic stability in 25% mouse serum assessed as compound remaining at 250 uM up to 24 hrs by LC-MS analysis. The data set is classed as ADME, cell-free. The gist of the method: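 Peptide at a final 250 μM in 25% mouse serum was incubated at 310 K for 0–24 h. Samples were quenched in 12% TCA in H2O/CH3CN (1:1) and chilled at 277 K for 15 min. After centrifugation, the intact peptide in the supernatant was quantified by LC–MS. Three independent experiments.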

Data set [9] deals with Insulin-degrading enzyme (Homo sapiens, UniProt P14735, E111Q). As to the kind of experiment: Binding affinity to IDE E111Q mutant (unknown origin) using N-terminal FITC-labeled compound after 2 hrs in absence of light at 298 K by fluorescence polarization assay. The gist of the method: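 IDE-E111Q was titrated against 20 nM FITC-labelled peptide in 20 mM Tris-HCl pH 8.0, 50 mM NaCl, 1 mM TCEP and incubated 2 h at 277 K in the dark. Polarization was read at 298 K (ex 480, em 535 nm) and plotted against IDE concentration. Three independent experiments, each in duplicate.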
Sequence of Insulin-degrading enzyme (Homo sapiens, UniProt P14735, E111Q) (P14735 whole entry E111Q): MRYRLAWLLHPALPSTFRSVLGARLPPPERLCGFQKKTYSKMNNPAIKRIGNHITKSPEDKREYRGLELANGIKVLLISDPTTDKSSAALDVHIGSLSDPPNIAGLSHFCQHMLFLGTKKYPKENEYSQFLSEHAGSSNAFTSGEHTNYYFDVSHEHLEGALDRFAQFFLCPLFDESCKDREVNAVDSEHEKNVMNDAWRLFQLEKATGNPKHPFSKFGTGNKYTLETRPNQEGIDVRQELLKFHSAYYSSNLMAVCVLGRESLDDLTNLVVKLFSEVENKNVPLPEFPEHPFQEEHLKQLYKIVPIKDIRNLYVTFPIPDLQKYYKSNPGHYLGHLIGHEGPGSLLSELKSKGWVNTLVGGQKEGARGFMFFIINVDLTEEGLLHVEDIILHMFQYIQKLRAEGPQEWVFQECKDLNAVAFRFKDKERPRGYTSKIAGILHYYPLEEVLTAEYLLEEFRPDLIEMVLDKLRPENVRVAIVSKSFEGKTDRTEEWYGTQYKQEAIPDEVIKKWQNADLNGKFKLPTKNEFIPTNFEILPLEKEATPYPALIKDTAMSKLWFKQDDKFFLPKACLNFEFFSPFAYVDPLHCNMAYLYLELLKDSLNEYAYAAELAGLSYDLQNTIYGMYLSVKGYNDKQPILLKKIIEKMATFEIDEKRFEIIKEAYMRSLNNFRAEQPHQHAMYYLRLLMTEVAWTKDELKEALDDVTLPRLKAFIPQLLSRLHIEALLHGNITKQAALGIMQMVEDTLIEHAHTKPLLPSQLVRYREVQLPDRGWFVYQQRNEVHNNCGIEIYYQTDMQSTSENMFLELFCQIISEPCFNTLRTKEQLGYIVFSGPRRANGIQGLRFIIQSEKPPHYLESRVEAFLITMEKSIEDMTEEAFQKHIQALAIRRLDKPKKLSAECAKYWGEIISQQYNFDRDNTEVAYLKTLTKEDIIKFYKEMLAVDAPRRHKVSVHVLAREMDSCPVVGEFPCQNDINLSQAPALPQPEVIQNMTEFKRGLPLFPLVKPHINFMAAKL
For orientation: Polarisation of emitted light reports the rotation of a fluorescent probe.

Data set [10] relates to Mus musculus. As to the kind of experiment: Toxicity in lean C57BL/6J mouse assessed as body weight change at 80 mg/kg, ip after 3 days. The data set is classed as organism-based. Conditions: in vivo, 72 h. The procedure, abridged:
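Male lean C57BL/6J mice (13–15 weeks) received 80 mg kg−1 i.p. or PBS vehicle (n = 6 each). Behaviour and body weight were monitored.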

For data set [11], the target named is T1, Insulin-degrading enzyme (Mus musculus, UniProt Q9JHR7).
T1 sequence (Q9JHR7 whole entry): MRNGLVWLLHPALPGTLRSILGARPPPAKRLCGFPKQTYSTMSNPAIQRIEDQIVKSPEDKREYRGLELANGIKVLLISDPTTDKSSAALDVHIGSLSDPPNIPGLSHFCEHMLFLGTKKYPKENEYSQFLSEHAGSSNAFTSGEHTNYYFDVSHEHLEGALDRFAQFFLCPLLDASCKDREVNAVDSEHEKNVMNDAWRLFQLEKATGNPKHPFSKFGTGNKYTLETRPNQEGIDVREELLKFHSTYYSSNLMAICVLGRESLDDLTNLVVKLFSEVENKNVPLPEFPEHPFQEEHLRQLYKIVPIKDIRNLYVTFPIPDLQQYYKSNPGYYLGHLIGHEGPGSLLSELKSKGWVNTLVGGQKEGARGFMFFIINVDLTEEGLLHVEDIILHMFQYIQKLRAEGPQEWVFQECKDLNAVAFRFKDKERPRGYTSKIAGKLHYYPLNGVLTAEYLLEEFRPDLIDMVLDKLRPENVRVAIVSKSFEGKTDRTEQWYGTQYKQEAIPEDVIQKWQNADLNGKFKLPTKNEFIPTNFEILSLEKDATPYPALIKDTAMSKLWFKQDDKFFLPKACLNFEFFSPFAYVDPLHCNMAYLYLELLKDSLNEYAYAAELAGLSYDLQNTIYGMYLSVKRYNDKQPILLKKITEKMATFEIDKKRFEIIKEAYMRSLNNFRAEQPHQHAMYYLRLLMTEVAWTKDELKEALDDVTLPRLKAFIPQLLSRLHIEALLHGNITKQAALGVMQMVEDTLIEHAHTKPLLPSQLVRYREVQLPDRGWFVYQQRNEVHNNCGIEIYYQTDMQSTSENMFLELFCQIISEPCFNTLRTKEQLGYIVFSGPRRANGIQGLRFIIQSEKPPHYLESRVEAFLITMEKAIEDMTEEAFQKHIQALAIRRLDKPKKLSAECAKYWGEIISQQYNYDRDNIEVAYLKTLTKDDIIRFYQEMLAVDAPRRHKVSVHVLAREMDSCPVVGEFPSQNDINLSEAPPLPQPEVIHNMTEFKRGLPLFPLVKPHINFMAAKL
Nature of the data set: Inhibition of mouse His-tagged IDE (42 to 1019 residues) using fluorophore/quencher-tagged RPPGFSAFK(Dnp)-OH peptide as substrate preincubated for 10 mins followed by substrate addition measured over 5 mins by TR-FRET assay. In general terms: In TR-FRET formats the signal depends on donor and acceptor labels being close together.

Sequence of Insulin-degrading enzyme (Homo sapiens) (P14735 whole entry): as the sequence (P14735 whole entry E111Q) above, with Q111E counted along it

On to `CC(=O)N[C@@H](CCC(=O)O)C(=O)N[C@@H](Cc1c[nH]c2ccccc12)C(=O)N[C@@H](CCCNC(=N)N)C(=O)N[C@@H](Cc1ccccc1)C(=O)N[C@H]1CC(=O)NC[C@@H](C(=O)N[C@@H](CC(C)C)C(=O)N[C@@H](Cc2ccc(O)cc2)C(=O)N[C@@H](CC(C)C)C(=O)N[C@H](C(=O)N[C@@H](CS)C(=O)NCC(N)=O)C(C)C)NC(=O)[C@H](CCC(=O)O)NC(=O)[C@@H]2CCCN2C(=O)[C@H]2CCCN2C(=O)CNC1=O`, for which the Ratio IC50 in [1] is above 1000. Also, the AUC (usually concentration integrated over time) in the data set on Mus musculus [2] is 7600 µg·h/mL. Moreover, the Activity result in the data set with Mus musculus [3], in the data set on Mus musculus [4] and in the data set on Mus musculus [10] was “Non-Toxic” in each case. The Drug uptake entry in data set [5] is reported as “Active”. Also, the inhibition result in data set [6] was “Active”. In addition, the hemolysis at 1 h, 300 µM in data set [7] is below 10%. Moreover, in data set [8], the Stability entry is “Unstable”. Besides, the pKd – broadly, the Kd on a negative log10 scale, so that one unit is a factor of ten – at Insulin-degrading enzyme [9] is 7.66. Besides, the pIC50 (commonly the negative decadic logarithm of the IC50, by convention in mol/L) at Insulin-degrading enzyme [11] is 7.66.
